Shown is part of a subset that was picked to be rich in hits.
UPR CHOP act: apoptotic UPR (CHOP) activation | 330,000 compounds, 0.34% hits | CHO-CHOP luciferase reporter, luminescence; percent of tunicamycin response over DMSO baseline | activation, % at 10 µM;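 active means at 10 µM dose, activation of 40% or more, normalized to positive control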
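System: CHO CHOP reporter cells. Amount: 500 cells per well. Buffer or medium: F12 medium, 10% FBS. Compound dosing: one dose, 10 µM in 0.5% DMSO. Incubation: 6 h compound exposure at 37 °C after overnight seeding. Technique: Steady-Glo luciferase luminescence. Benchmarks: tunicamycin and DMSO controls.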
CHOP inhibitor: inhibitors of CHOP induction in ER stress response; CHO-K1 CHOP-promoter luciferase, tunicamycin-induced, 15-18 h; inhibition, % at 10 µM; 220,000 compounds, 3.8% hits;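 active means compounds that reduced the stress-induced luciferase reporter signal by more than about 70% of percent inhibition, limit read from the data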
XBP1 UPR activ: activators of adaptive arm of unfolded protein response (XBP1). CHO-XBP1 luciferase reporter, IRE1-XBP1 UPR activation, luminescence; percent of tunicamycin response, DMSO as zero. activation, % at 20 µM. 330,000 compounds, 0.33% hits;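 active means versus positive control, 20 µM dose yields 30% or more activation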
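Material – CHO cell line with stable XBP1 luciferase reporter · Buffer or medium – F12 plus 10% FBS · Compound – single point, 20 µM final compound, 1% DMSO · Schedule – 16-18 h cell attachment at 37 °C, then 6 h compound exposure · Signal – Steady-Glo luminescence read · Benchmarks – high control tunicamycin 10 µg/mL final, low control DMSO vehicle only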
Bfl-1 A1 inh: inhibitors of the anti-apoptotic protein A1, read as caspase activation; caspase activation, % (test concentration not listed); 330,000 compounds, 0.066% hits; MEF A1-2A-BIM cells, Caspase-Glo 3/7 luminescence, 3 h; percent of clofoctol response, vehicle zero;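 active means over half of replicate activation scores above 10%, or exactly half above 10 with the replicate mean above 10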
Large screens that a line does not name were inactive.

CCn1c(Cc2ccc(OC)cc2)nnc1SCC(=O)Nc1nc2ccccc2s1	CHOP inhibitor 83
Cc1cc(C(=O)N2CCc3c([nH]c4ccccc34)C2c2cccc(Cl)c2)nn1C (stereo not drawn)	CHOP inhibitor 92.5
O=Nc1c(-c2cccc([N+](=O)[O-])c2)nc2ncccn12	UPR CHOP act 131
Nc1nc(-c2ccccc2)c(-c2ccc([N+](=O)[O-])cc2)s1	CHOP inhibitor 74
O=C1Nc2ccc(Br)cc2C12NNc1ccccc1O2 (stereo not drawn)	CHOP inhibitor 105
CC(=O)O[C@@H]1[C@@H](O)[C@@H](O)[C@H](Oc2c(-c3ccc(O)cc3)oc3c(CC=C(C)C)c(O)cc(O)c3c2=O)O[C@H]1C	none (no result: CHOP inhibitor)
Cc1ccccc1OCC(=O)Nc1cccc(C(=O)O)c1	CHOP inhibitor 89 (no result: UPR CHOP act, XBP1 UPR activ, Bfl-1 A1 inh)
O=C1Nc2ccccc2/C1=C/c1ccccc1Cl	none (no result: CHOP inhibitor)
O=C(O)CC/C(=C\c1ccc(N2CCCC2)c([N+](=O)[O-])c1)c1nc2ccccc2s1	CHOP inhibitor 95.4
Cc1nn(Cc2ccc(Cl)c(Cl)c2)c(C)c1NC(=O)c1cc(CC(C)C)on1	CHOP inhibitor 93
O=CNn1cnc2c(oc3nc(-c4ccccc4)cc(-c4ccco4)c32)c1=O	CHOP inhibitor 85
Cc1nc(SCc2nc3cc(Cl)c(F)cc3[nH]2)c2oc3ccccc3c2n1	none (no result: CHOP inhibitor)
CC(C)(C)c1ccccc1OCC(=O)NCCC(=O)O	none
Cc1nc2nc(C)c(NS(=O)(=O)c3ccc(C4CCCCC4)cc3)c(=O)n2[nH]1	none (no result: CHOP inhibitor)
CCOc1cccc(C(=O)Nc2ccccc2C(=O)N2CCOCC2)c1	none (no result: CHOP inhibitor)
CC(C)[C@@H](C(=O)N[C@@H](C(=O)O)c1ccccc1)N1C(=O)N2CCc3c([nH]c4ccccc34)[C@@]2(C)C1=O	none (no result: CHOP inhibitor)
NS(=O)(=O)c1ccc(N2N=C(c3ccccc3)CC2c2cccc(F)c2)cc1 (stereo not drawn)	CHOP inhibitor 83.0 (no result: UPR CHOP act, XBP1 UPR activ)
CS(=O)(=O)c1cc([N+](=O)[O-])c(Sc2nc3ccccc3[nH]2)c([N+](=O)[O-])c1	CHOP inhibitor 80
Cc1ccc(NC(=O)CSc2n[nH]c(-c3cccnc3)n2)cc1Cl	none (no result: CHOP inhibitor)
COc1ccc(CC(=O)Nc2ccccc2-c2ccccc2)cc1OC	none (no result: CHOP inhibitor)
O=C(Cc1ccccc1Cl)Nc1cccc(S(=O)(=O)N2CCCCCC2)c1	none (no result: CHOP inhibitor)
CCCc1cc(-c2n[nH]c(=S)n2C(C)c2ccccc2)cs1 (stereo not drawn)	CHOP inhibitor 96
CCOc1ccccc1-n1nnnc1SCC(=O)Nc1cc(C)on1	none
CC1=C(c2ccccc2)SC2=NCCN21	none (no result: CHOP inhibitor)
Cc1cc(Br)ccc1NC(=O)CN(C)C(=O)Cn1c(=O)cnc2ccccc21	none (no result: CHOP inhibitor)
Cc1nn(C(C)C(=O)NCc2ccco2)c(=O)c2nn(-c3ccccc3)c(C)c12 (stereo not drawn)	none (no result: CHOP inhibitor)
c1ccc(C2Nc3cccc4cccc(c34)N2)cc1	none (no result: CHOP inhibitor)
CCOc1ccc(-n2c(=O)c3c4c(sc3n(CC(=O)NCc3ccco3)c2=O)CCC4)cc1	CHOP inhibitor 70.3
Clc1ccc(Cn2cnc3ccccc32)cc1	none
O=c1cc2c(nn1Cc1ccc(Cl)cc1Cl)-c1ccccc1CC2	none
CCC(NC(=O)c1ccccc1NC(=O)C(C)(C)C)C(=O)N1CC(C)OC(C)C1 (stereo not drawn)	none (no result: CHOP inhibitor)
CCOC(=O)N1CCN(C(=O)C(C)(C)Oc2ccc(Cl)cc2)CC1	CHOP inhibitor 83.2
Cc1cccc(OCC(=O)Nc2ccccc2-c2ccccc2)c1	CHOP inhibitor 85 (no result: UPR CHOP act, XBP1 UPR activ)
Cc1cc(C)n(-c2nc3ccccc3nc2N2CCC(C)CC2)n1	none
O=C(Nc1ncc(Cc2cccc(Cl)c2)s1)c1ccc([N+](=O)[O-])cc1	CHOP inhibitor 76
CC(NC(=O)c1cc(S(=O)(=O)N2CCOCC2)ccc1N1CCCC1)c1ccc(Cl)c(Cl)c1 (stereo not drawn)	none (no result: CHOP inhibitor)
COc1ccc(C2=Nn3c(nnc3-c3ccccc3Cl)SC2)cc1OCC1CC1	none (no result: CHOP inhibitor)
CNc1cc(CSC)nc(SCc2ccc(Cl)cc2Cl)n1	CHOP inhibitor 77
Cc1ccc(CC(=O)Nc2ccccc2-c2ccccc2)cc1C	CHOP inhibitor 89
O=C1CC(N2CCC(Cc3ccccc3)CC2)C(=O)N1CCc1ccccc1 (stereo not drawn)	CHOP inhibitor 72
CC(C(=O)NC1CC1)c1ncc(C(F)(F)F)cc1Cl (stereo not drawn)	none
O=c1cc(NS(=O)(=O)c2ccccc2)nc(SCc2ccccc2Cl)[nH]1	none

Source: PubChem
